Calls of active or inactive are those of the source. The rule behind the calls is not given here.

From ChEMBL document CHEMBL5634095, “Design, synthesis and evaluation of novel pyrimidinylaminothiophene derivatives as FGFR1 inhibitors against human glioblastoma multiforme” (Eur J Med Chem, 2023) come the findings set out here.

For series [1], the system named is U-87 MG. The experiment in a line: Antiproliferative activity against human U-87 MG cells incubated for 48 hrs by MTT assay. A general note: Tetrazolium assays rely on reduction of a dye to a coloured formazan, in cell work by metabolically active cells.
Series [2] has as its system U-87 MG. The experiment in a line: Inhibition of colony formation in human U-87MG cells.
For series [3], the system named is U-87 MG. Briefly: Induction of cell cycle arrest in human U-87 MG cells assessed as increase in G2/M phase cell population at 3 uM incubated for 48 hrs by PI staining based flow cytometry analysis (reference value: 14.5 %). The format is functional, U-87MG ATCC. For orientation: Flow cytometry measures light scatter and fluorescence of single cells or particles in a stream.

Series [4] relates to U-87 MG. The experiment in a line: Antitumor activity against human U-87 MG cells implanted in nude mouse assessed as reduction in Ki67 expression at 75 mg/kg/day, po administered 5 times a week for 4 weeks by IHC analysis. It is filed as functional, U-87MG ATCC. More on the design: scale not given: the % may be the effect or the level left.
Series [5] deals with U-87 MG. The experiment in a line: Induction of cell cycle arrest in human U-87 MG cells assessed as increase in G2/M phase cell population at 0.3 uM incubated for 48 hrs by PI staining based flow cytometry analysis (reference value: 14.5 %). It is filed as functional, U-87MG ATCC.
In series [6] the test system is HUVEC. The experiment in a line: Anti-angiogenesis activity in HUVEC assessed as reduction in tube formation at 0.5 uM incubated for 24 hrs by matrigel based light microscopic analysis. The format is functional, Homo sapiens. More on the design: scale not given: the % may be the effect or the level left.
The subject of series [7] is U-87 MG. The experiment in a line: Induction of cell cycle arrest in human U-87 MG cells assessed as decrease in G0 phase cell population at 0.3 uM incubated for 48 hrs by PI staining based flow cytometry analysis (reference value: 71.6 %). More on the design: scale not given: the % may be the effect or the level left. It is filed as functional, U-87MG ATCC.
Series [8] has as its system U-87 MG. Briefly: Antitumor activity against human U-87 MG cells implanted in nude mouse assessed as reduction in Ki67 expression at 50 mg/kg/day, po administered 5 times a week for 4 weeks by IHC analysis. The format is functional, U-87MG ATCC. More on the design: scale not given: the % may be the effect or the level left.
Series [9] relates to U-87 MG. Briefly: Induction of cell cycle arrest in human U-87 MG cells assessed as increase in G2/M phase cell population at 1 uM incubated for 48 hrs by PI staining based flow cytometry analysis (reference value: 14.5 %). It is filed as functional, U-87MG ATCC.
The test system of series [10] is U-87 MG. The experiment in a line: Induction of cell cycle arrest in human U-87 MG cells assessed as decrease in G0 phase cell population at 1 uM incubated for 48 hrs by PI staining based flow cytometry analysis (reference value: 71.6 %). The format is functional, U-87MG ATCC. Further details: scale not given: the % may be the effect or the level left.
A short description of series [11]: Cmax in rat at 52.5 mg/kg, po measured upto 48 hrs by LC analysis. The format is ADME, organism-based. The settings on record: in vivo. The gist of the method: (§1)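 Rats (n=5) dosed orally once with 52.5 mg/kg, dispersed in sodium carboxymethyl cellulose. Plasma separated at 1200×g, deproteinated with acetonitrile, then analysed by UHPLC on a C18 column with a methanol/formic acid eluent.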

The test system of series [12] is U-87 MG. Briefly: Antitumor activity against human U-87 MG cells implanted in nude mouse assessed as reduction in CD31 expression at 75 mg/kg/day, po administered 5 times a week for 4 weeks by IHC analysis. Further details: scale not given: the % may be the effect or the level left. The format is functional, U-87MG ATCC.
In series [13] the test system is U-87 MG. Briefly: Antitumor activity against human U-87 MG cells implanted in nude mouse assessed as reduction in CD31 expression at 50 mg/kg/day, po administered 5 times a week for 4 weeks by IHC analysis. The format is functional, U-87MG ATCC. More on the design: scale not given: the % may be the effect or the level left.
The subject of series [14] is HUVEC. Briefly: Anti-angiogenesis activity in HUVEC assessed as reduction in tube formation at 0.1 uM incubated for 24 hrs by matrigel based light microscopic analysis. The format is functional, Homo sapiens. More on the design: scale not given: the % may be the effect or the level left.
For series [15], the species on record is Mus musculus. To be noted: dose 50-75 mg/kg/day, route po, time 4.0 weeks.
Series [16] deals with HUVEC. The experiment in a line: Anti-angiogenesis activity in HUVEC assessed as reduction in tube formation at 2 uM incubated for 24 hrs by matrigel based light microscopic analysis. The format is functional, Homo sapiens. More on the design: scale not given: the % may be the effect or the level left.
The nature of series [17]: Terminal half-life in rat at 52.5 mg/kg, po measured upto 48 hrs by LC analysis. The format is ADME, organism-based. The settings on record: in vivo, read-out: beta t1/2 (converted). The gist of the method: as §1
The test system of series [18] is U-87 MG. Briefly: Anti-invasive activity against human U-87 MG cells assessed as reduction in number of cells at upper well at 3 uM incubated for 24 hrs by crystal violet staining based inverted microscope analysis. The format is functional, U-87MG ATCC. An outline of the steps:
(§2)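 Transwell top chambers coated with Matrigel (1:9 in serum-free DMEM). U-87 MG cells pretreated 20 min with 0.1% DMSO or compound, seeded at 1×10^4 cells/well, with complete medium below. After 24 h, non-invading cells removed and the rest fixed in paraformaldehyde, stained with 0.1% crystal violet, imaged at ×100 in six random fields and counted.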

Series [19] concerns U-87 MG. The experiment in a line: Anti-invasive activity against human U-87 MG cells assessed as reduction in number of cells at upper well at 0.3 uM incubated for 24 hrs by crystal violet staining based inverted microscope analysis. It is filed as functional, U-87MG ATCC. An outline of the steps:
as §2

Series [20] in a line: AUC in rat at 52.5 mg/kg, po measured upto 48 hrs by LC analysis. It is filed as ADME, organism-based. To be noted: in vivo. The gist of the method:
as §1

Series [21] deals with U-87 MG. The experiment in a line: Induction of cell cycle arrest in human U-87 MG cells assessed as decrease in G0 phase cell population at 3 uM incubated for 48 hrs by PI staining based flow cytometry analysis (reference value: 71.6 %). The format is functional, U-87MG ATCC. More on the design: scale not given: the % may be the effect or the level left.
The nature of series [22]: Tmax in rat at 52.5 mg/kg, po measured upto 48 hrs by LC analysis. The settings on record: in vivo. The format is ADME, organism-based. The gist of the method:
as §1

In series [23] the test system is NIH3T3. Briefly: Cytotoxicity against mouse NIH/3T3 cells incubated for 48 hrs by MTT assay. The format is toxicity, cell-based. To be noted: nih3t3, 48 h.

As a reminder, the IC50 is the concentration needed to halve the response being measured. `CNC(=O)c1ccsc1Nc1nc(Nc2ccc(N3CCN(CCO)CC3)cc2)ncc1C(F)(F)F` yielded an IC50 in [1] of 3.71 µM.

In the case of `CNC(=O)c1ccsc1Nc1nc(Nc2ccc(N3CCC(N4CCCCC4)CC3)cc2)ncc1C(F)(F)F`, the midpoint of inhibition in series [1], the IC50, lay at 2.77 µM.

Take `COc1cc(CCc2cc(NC(=O)c3ccc(N4C[C@@H](C)N[C@@H](C)C4)cc3)n[nH]2)cc(OC)c1` [FEXAGRATINIB]: the IC50 in series [1] turned out to be 25.4 µM.

`CNC(=O)c1ccsc1Nc1nc(Nc2cccc(N3CCOCC3)c2)ncc1C(F)(F)F` registered an IC50 in series [1] of 19.2 µM.

For `CNC(=O)c1ccsc1Nc1nc(Nc2ccc(N3CCC(N4CCOCC4)CC3)cc2)ncc1Cl`, the IC50 in series [1] is 4.25 µM.

With `CNC(=O)c1ccsc1Nc1nc(Nc2ccc(N3CCOCC3)cc2)ncc1C(F)(F)F`, the IC50 in series [1] is greater than 50 µM.

The term Cmax denotes the maximum level reached in the sampled fluid or tissue. For orientation: AUC means concentration integrated over time. Usually Tmax stands for the time at which the peak concentration occurs. With `CNC(=O)c1ccsc1Nc1nc(Nc2ccc(N3CCC(N4CCOCC4)CC3)cc2)ncc1C(F)(F)F`, the IC50 in series [2] came to 0.12 µM; in [1], 2.38 µM. For the same compound, the Activity in [3] is listed as 86.8%; in [4], 62%; in series [5], 56.8%; in series [6], 59.7%; in series [7], 34.4%; in series [8], 38.4%. The Activity came to 79.4% in [9]; 16.6% in [10]; 37.5% in series [12]; 78.9% in series [13]; 10.4% in series [14]; 81% in [16]. For the same compound, the Activity in series [18] is 24; in [19] it was 71; in [21], 9.36%; in series [23], “Non-Toxic”. The compound also registered a Cmax in series [11] of 3900 ng/mL. Further, the inhibition entry in series [15] was “Active”. Further, the half-life in series [17] was 14.3 h. Further, the exposure (AUC) at 48 h in series [20] was found to be 71500 ng·h/mL. Besides, the Tmax in series [22] was determined as 4.4 h.

As to `CNC(=O)c1ccsc1Nc1nc(Nc2ccc(CS(=O)(=O)N3CCOCC3)cc2)ncc1C(F)(F)F`, the IC50 in series [1] was found to be 18.9 µM.

As to `CNC(=O)c1cc(C(C)(C)C)sc1Nc1nc(Nc2ccc(N3CCOCC3)cc2)ncc1C(F)(F)F`, the half-maximal inhibitory concentration (IC50) in series [1] was greater than 50 µM.

As for `CNC(=O)c1ccsc1Nc1nc(Nc2ccc(CCN3CCS(=O)(=O)CC3)cc2)ncc1C(F)(F)F`, the IC50 in [1] was determined as 12.4 µM.

In turn, `CNC(=O)c1ccsc1Nc1nc(Nc2ccc(N3CCC(N4CCOCC4)CC3)cc2)ncc1C` displayed an IC50 in series [1] of 11.6 µM.

With `CNC(=O)c1ccsc1Nc1nc(Nc2ccc(OCCN3CCOCC3)cc2)ncc1C(F)(F)F`, it took 12 µM to reach half-maximal inhibition in series [1] (IC50).

For `CNC(=O)c1cc(-c2ccccc2)sc1Nc1nc(Nc2ccc(N3CCOCC3)cc2)ncc1C(F)(F)F`, in [1], inhibition was half-maximal at 23.2 µM (IC50).

`CNC(=O)c1ccsc1Nc1nc(Nc2ccc(N3CCC(N4CCOCC4)CC3)cc2)ncc1Br` registered an IC50 in series [1] of 30.1 µM.
